# Measurements collected from several papers.
# Cell line: MDA-MB-231
# Observed: cell growth or viability
Compound,technique,tested at,time,quantity,result
Cc1cccc(/C=C/C(=O)Nc2cccc(-c3ccnc(N4CCC(CO)CC4)c3)c2)c1,MTT,5 µM,,inhibition,76.4%
O=C(O)c1cccnc1Nc1cccc(C(F)(F)F)c1,SRB,,48 h,GI50,> 30000 nM
C[C@@H]1CC[C@@H]([C@](C)(O)Cn2cnc3ccccc32)[C@H](OCc2ccccc2)C1,MTT,30 µM,72 h,inhibition,83.2%
C#Cc1nc(C2=C(C)C(O)CC2)cs1 (stereo not shown),,,,CC50,3200 nM
C[C@@H]1CC[C@@H]([C@@](O)(CNCc2cccc3ccccc23)COCc2ccccc2)[C@H](OCc2ccccc2)C1,MTT,10 µM,72 h,inhibition,83%
Nc1ccccc1NC(=O)c1ccc(CNC(=O)OCc2cccnc2)cc1,MTT,,48 h,IC50,2930 nM
C=C(COCc1ccccc1)[C@@H]1CC[C@@H](C)C[C@H]1OCc1ccccc1,MTT,30 µM,72 h,inhibition,28.1%
Cc1cccc(/C=C/C(=O)Nc2cc(-c3ccnc(N4CCOCC4)c3)ccn2)c1,MTT,5 µM,,inhibition,79.3%
CCc1c(C)c2ccc(OCC(=O)NNC(=S)Nc3ccccc3)c(C)c2oc1=O,MTT,500 µg/mL,,viability,4.23%
C=CC(=O)NC1CCN(c2ncc3ncnc(Nc4ccc(Oc5ccc6c(c5)ncn6C)c(C)c4)c3n2)CC1,,,,EC50,328 nM
C[C@@H]1CC[C@@H]([C@@](O)(CNCc2ccccc2)COCc2ccccc2)[C@H](OCc2ccccc2)C1,MTT,30 µM,72 h,inhibition,97%
O=C(C=Cc1ccccc1)Nc1cccc(-c2ccnc(N3CCOCC3)c2)c1,MTT,5 µM,,inhibition,49%
C[C@@H]1CC[C@@H]([C@](O)(CNCc2ccc(F)cc2)COCc2ccc(F)cc2)[C@H](OCc2ccc(F)cc2)C1,MTT,30 µM,72 h,inhibition,95%
CCc1c(C)c2ccc(OCC(=O)NN=Cc3ccc([N+](=O)[O-])cc3)cc2oc1=O,MTT,250 µg/mL,,viability,17.3%
O=C(C=Cc1cccc(F)c1)Nc1cc(-c2ccnc(N3CCC(O)CC3)c2)ccn1,MTT,5 µM,,inhibition,78.3%
CCOc1ccc2c(C)c(CC)c(=O)oc2c1C,MTT,1000 µg/mL,,viability,2.44%
CCNCCCn1c2c(c3cc(OC)c(OC)cc3c1=O)C(=O)c1cc3c(nc1-2)OCO3,MTS,,72 h,IC50,476 nM
Nc1ccccc1NC(=O)c1ccc(CNc2ccc(NC3=C(Cl)C(=O)c4cccnc4C3=O)cc2)cc1,MTT,,48 h,IC50,1070 nM
Cc1cccc(/C=C/C(=O)Nc2cccc(-c3ccnc(N4CCC(O)CC4)c3)c2)c1,MTT,5 µM,,inhibition,63.5%
CCc1c(C)c2ccc(OCC=Cc3ccccc3)c(C)c2oc1=O,MTT,125 µg/mL,,viability,87.1%
COc1cc2c3c(n(CCCNCCO)c(=O)c2cc1OC)-c1nc2c(cc1C3=O)OCO2,MTS,,72 h,IC50,806 nM
C=CC(=O)c1cccnc1Nc1cc(C(F)(F)F)ccc1OCc1ccccc1,SRB,,48 h,GI50,18300 nM
CC(C)CS(=O)(=O)NCc1cccc(-c2ccc3c(NC(=O)CC4CC4)n[nH]c3c2)c1,ATP luminescence,,48 h,IC50,60000 nM
CCNC(=S)NNC(=O)COc1ccc2c(C)c(CC)c(=O)oc2c1C,MTT,1000 µg/mL,,viability,4.73%
C[C@@H]1CC[C@@H]([C@](C)(O)CNCc2cccc(F)c2)[C@H](OCc2ccccc2)C1,MTT,30 µM,72 h,inhibition,96.1%
Cc1cccc(/C=C/C(=O)Nc2cccc(-c3ccnc(N4CCOCC4)c3)c2)c1,MTT,5 µM,,inhibition,32.2%
COc1ccc(CNC[C@](O)(COCc2ccc(F)cc2)[C@@H]2CC[C@@H](C)C[C@H]2OCc2ccc(F)cc2)cc1,MTT,10 µM,72 h,inhibition,99.6%
C=CCNC(=S)NNC(=O)COc1ccc2c(C)c(CC)c(=O)oc2c1C,MTT,500 µg/mL,,viability,3%
O=C(C=Cc1ccccc1)Nc1cc(-c2ccnc(N3CCC(O)CC3)c2)ccn1,MTT,5 µM,,inhibition,80.3%
COc1ccc(CNC[C@](O)(COCc2ccc(OC)cc2)[C@@H]2CC[C@@H](C)C[C@H]2OCc2ccc(OC)cc2)cc1,MTT,30 µM,72 h,inhibition,98.8%
CC(=NNC(=O)COc1ccc2c(C)c(Cc3ccccc3)c(=O)oc2c1C)c1ccc(Br)cc1,MTT,250 µg/mL,,viability,22.8%
COc1cc2c3c(n(CCCN4CCOCC4)c(=O)c2cc1OC)-c1nc2c(cc1C3=O)OCO2,MTS,,72 h,IC50,> 2000 nM
Cc1c(Cc2ccccc2)c(=O)oc2c(C)c(OCC(=O)NN=Cc3ccc(Cl)cc3)ccc12,MTT,62.5 µg/mL,,viability,47.1%
O=C(/C=C/c1ccc(F)cc1)Nc1cc(-c2ccnc(N3CCC(O)CC3)c2)ccn1,MTT,5 µM,,inhibition,63%
